Results from ChEMBL document CHEMBL1132932, “Design of a Gag pentapeptide analogue that binds human cyclophilin A more efficiently than the entire capsid protein: new insights for the development of novel anti-HIV-1 drugs” (J Med Chem, 2000).
Starred links: 1 amine or outer side, 2 acyl side, 3 side chain; linkers in the order of their positions; H or OH if unused. Non-standard residues stand in square brackets, D forms with d. Residues, ends and D or L forms follow the SMILES beside them. *: point of attachment. Desaminohistidyl = O=C(CCc1c[nH]cn1)*; NHCH2CHPh2 = c1ccc(C(CN*)c2ccccc2)cc1; NHCHPh2 = c1ccc(C(N*)c2ccccc2)cc1; pNA = O=[N+]([O-])c1ccc(N*)cc1; NHPhenethyl = c1ccc(CCN*)cc1; Suc = O=C(CCC(=O)[*:2])[*:1]; Isovaleryl = CC(C)CC(=O)*; Ac5c = NC1(C(=O)O)CCCC1; Api = NC1(C(=O)O)CCNCC1; Aib = CC(C)(N)C(=O)O; NHBn = c1ccc(CN*)cc1

biological target: T1, Peptidyl-prolyl cis-trans isomerase A (Homo sapiens, UniProt P62937); assay: % inhibition of competitive binding, at 500 uM, against hCyp-18 PPIase activity using uncoupled assay
Target sequence in this assay (P62937 whole entry, looked up): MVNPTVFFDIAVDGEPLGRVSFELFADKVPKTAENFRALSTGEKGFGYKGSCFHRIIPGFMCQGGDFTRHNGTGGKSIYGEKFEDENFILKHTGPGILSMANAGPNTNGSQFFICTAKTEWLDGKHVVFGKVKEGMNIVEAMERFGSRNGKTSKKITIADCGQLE

Row | inhibition [%] | Compound
1 | 54 | CC[C@H](C)[C@H](NC(=O)[C@@H]1CCCN1C(=O)CNC(=O)[C@H](C)NC(=O)[C@H](Cc1c[nH]cn1)NC(=O)[C@@H](NC(C)=O)C(C)C)C(=O)NCC(c1ccccc1)c1ccccc1 (Ac-VHAGPI-NHCH2CHPh2)
2 | 55 | CC[C@H](C)[C@H](NC(=O)[C@@H]1CCCN1C(=O)CNC(=O)[C@H](C)NC(=O)[C@H](Cc1c[nH]cn1)NC(=O)[C@@H](NC(C)=O)C(C)C)C(=O)NCCc1ccccc1 (Ac-VHAGPI-NHPhenethyl)
3 | 38 | C[C@H](NC(=O)CCC(=O)O)C(=O)N[C@@H](C)C(=O)N1CCC[C@H]1C(=O)N[C@@H](Cc1ccccc1)C(=O)Nc1ccc([N+](=O)[O-])cc1 (Suc-AAPF-pNA)

biological target: T1, Peptidyl-prolyl cis-trans isomerase A; assay: 50% inhibitory concentration of competitive binding against human Peptidyl-prolyl isomerase activity using uncoupled assay
Outline: (§1)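 Recombinant human hCyp-18 (expressed in E. coli M15, ion-exchange purified), 16 nM in 35 mM Hepes pH 7.8, preincubated 2 min with peptides added from DMSO stocks (100 µM to 100 mM). Substrate Suc-Ala-Ala-Pro-Phe-DFA in TFE/0.47 M LiCl added to a final 200 µM. Uncoupled cis/trans isomerization followed by absorbance at 246 nm, 10 °C, over 6 min. Pseudo-first-order k_obs taken from 0.05–0.5 min data, activity expressed relative to uncatalyzed rate, n = 2.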
Target sequence in this assay (P62937 whole entry): as the sequence (P62937 whole entry, looked up) above

Row | IC50 [µM] | Compound
4 | 2100 | CC[C@H](C)[C@H](NC(=O)[C@@H]1CCCN1C(=O)CNC(=O)[C@H](C)NC(=O)[C@H](Cc1c[nH]cn1)NC(=O)[C@@H](N)C(C)C)C(=O)N[C@@H](C)C(N)=O
5 | 820 | CC(=O)N[C@H](C(=O)N[C@@H](Cc1c[nH]cn1)C(=O)N[C@@H](C)C(=O)NCC(=O)N1CCC[C@H]1C(=O)N[C@H](C(=O)N[C@H](C)C(N)=O)c1ccccc1)C(C)C
6 | 1500 | CC(=O)N[C@H](C(=O)N[C@@H](Cc1cnc[nH]1)C(=O)N[C@@H](C)C(=O)NCC(=O)N1CCC[C@H]1C(=O)N[C@H](C(=O)N[C@@H](C)C(N)=O)C(C)C)C(C)C
7 | 970 | CC(=O)N[C@H](C(=O)N[C@@H](Cc1cnc[nH]1)C(=O)N[C@@H](C)C(=O)NCC(=O)N1CCC[C@H]1C(=O)N[C@@H](C(=O)N[C@H](C)C(N)=O)c1ccccc1)C(C)C
8 | 760 | CC[C@H](C)[C@H](NC(=O)[C@@H]1CCCN1C(=O)CNC(=O)C(C)(C)NC(=O)[C@H](Cc1c[nH]cn1)NC(=O)[C@@H](NC(C)=O)C(C)C)C(=O)N[C@@H](C)C(N)=O
9 | 1300 | CC(=O)N[C@H](C(=O)N[C@@H](Cc1cnc[nH]1)C(=O)N[C@@H](C)C(=O)NCC(=O)N1CCC[C@H]1C(=O)N[C@@H](CCC(N)=O)C(=O)N[C@@H](C)C(N)=O)C(C)C
10 | 2800 | CC(=O)N[C@H](C(=O)N[C@@H](Cc1c[nH]cn1)C(=O)N[C@@H](C)C(=O)NCC(=O)N1CCC[C@H]1C(=O)NCC(=O)N[C@@H](C)C(N)=O)C(C)C
11 | 850 | CC[C@H](C)[C@H](NC(=O)[C@@H]1CCCN1C(=O)CNC(=O)[C@H](C)NC(=O)[C@H](Cc1cnc[nH]1)NC(=O)[C@@H](NC(C)=O)C(C)C)C(=O)N[C@@H](C)C(N)=O
12 | 280 | CC[C@H](C)[C@H](NC(=O)[C@@H]1CCCN1C(=O)CNC(=O)[C@H](C)NC(=O)[C@H](Cc1c[nH]cn1)NC(C)=O)C(=O)NCc1ccccc1 (Ac-HAGPI-NHBn)
13 | 115 | CC[C@H](C)[C@H](NC(=O)[C@@H]1CCCN1C(=O)CNC(=O)[C@H](C)NC(=O)[C@H](Cc1c[nH]cn1)NC(=O)[C@@H](NC(C)=O)C(C)C)C(=O)NCc1ccccc1 (Ac-VHAGPI-NHBn)
14 | 1500 | CC[C@H](C)[C@H](NC(=O)[C@@H]1CCCN1C(=O)CNC(=O)[C@H](C)NC(=O)[C@H](Cc1c[nH]cn1)NC(=O)[C@@H](NC(C)=O)C(C)C)C(=O)NC(c1ccccc1)c1ccccc1 (Ac-VHAGPI-NHCHPh2)
15 | 680 | CC(=O)N[C@H](C(=O)N[C@@H](Cc1cnc[nH]1)C(=O)N[C@@H](C)C(=O)NCC(=O)N1CCC[C@H]1C(=O)NC1(C(=O)N[C@@H](C)C(N)=O)CCCC1)C(C)C (Ac-VHAGP[Ac5c]A-NH2)
16 | > 10000 | CC(=O)N[C@H](C(=O)N[C@@H](Cc1c[nH]cn1)C(=O)N[C@@H](C)C(=O)NCC(=O)N1CCC[C@H]1C(=O)NC(C)(C)C(=O)N[C@@H](C)C(N)=O)C(C)C (Ac-VHAGP[Aib]A-NH2)
17 | > 10000 | CC(=O)N[C@H](C(=O)N[C@@H](Cc1c[nH]cn1)C(=O)N[C@@H](C)C(=O)NCC(=O)N1CCC[C@H]1C(=O)NC1(C(=O)N[C@@H](C)C(N)=O)CCNCC1)C(C)C (Ac-VHAGP[Api]A-NH2)
18 | > 10000 | CC[C@H](C)[C@H](NC(=O)[C@@H]1CCCN1C(=O)CNC(=O)[C@H](C)NC(=O)CCc1cnc[nH]1)C(=O)NCc1ccccc1 (Desaminohistidyl-AGPI-NHBn)
19 | 260 | CC[C@H](C)[C@H](NC(=O)[C@@H]1CCCN1C(=O)CNC(=O)[C@H](C)NC(=O)[C@H](Cc1cnc[nH]1)NC(=O)[C@@H](N)C(C)C)C(=O)NCc1ccccc1 (H-VHAGPI-NHBn)
20 | 6 | CC[C@H](C)[C@H](NC(=O)[C@@H]1CCCN1C(=O)CNC(=O)[C@H](C)NC(=O)[C@H](Cc1cnc[nH]1)NC(=O)CC(C)C)C(=O)NCc1ccccc1 (Isovaleryl-HAGPI-NHBn)
21 | 90 | CC(C)CC(=O)N[C@@H](Cc1cnc[nH]1)C(=O)N[C@@H](C)C(=O)NCC(=O)N1CCC[C@H]1C(=O)NC1(C(=O)NCc2ccccc2)CCCC1 (Isovaleryl-HAGP[Ac5c]-NHBn)
22 | > 10000 | CC[C@H](C)[C@H](NC(=O)[C@@H]1CCCN1C(=O)CNC(=O)C(C)(C)NC(=O)[C@H](Cc1cnc[nH]1)NC(=O)CC(C)C)C(=O)NCc1ccccc1 (Isovaleryl-H[Aib]GPI-NHBn)
23 | 500 | CC(C)CC(=O)N[C@@H](Cc1c[nH]cn1)C(=O)NC(C)(C)C(=O)NCC(=O)N1CCC[C@H]1C(=O)NC1(C(=O)NCc2ccccc2)CCCC1 (Isovaleryl-H[Aib]GP[Ac5c]-NHBn)
24 | 1000 | CC[C@H](C)[C@H](NC(=O)[C@@H]1CCCN1C(=O)CNC(=O)[C@H](C)NC(=O)[C@H](Cc1c[nH]cn1)NC(=O)[C@@H](NC(=O)CCC(=O)O)C(C)C)C(=O)N[C@@H](C)C(N)=O (Suc-VHAGPIA-NH2)
25 | 2500 | Ac-VQAGPIA-NH2

biological target: T1, Peptidyl-prolyl cis-trans isomerase A; assay: % inhibition of competitive binding, at 500 uM, against human Peptidyl-prolyl isomerase activity using uncoupled assay
Target sequence in this assay (P62937 whole entry, looked up): as above

Row | inhibition [%] | Compound
26 | 52 | CC(=O)N[C@H](C(=O)N[C@@H](Cc1c[nH]cn1)C(=O)N[C@@H](C)C(=O)NCC(=O)N1CCC[C@H]1C(=O)NC1(C(=O)N[C@@H](C)C(N)=O)CCCC1)C(C)C (Ac-VHAGP[Ac5c]A-NH2)

biological target: T1, Peptidyl-prolyl cis-trans isomerase A; assay: % inhibition of competitive binding, at 500 uM, against human Peptidyl-prolyl isomerase
Outline: as §1
Target sequence in this assay (P62937 whole entry, looked up): as above

Row | inhibition [%] | Compound
27 | 43 | CC(=O)N[C@H](C(=O)N[C@@H](Cc1c[nH]cn1)C(=O)N[C@@H](C)C(=O)NCC(=O)N1CCC[C@H]1C(=O)N[C@H](C(=O)N[C@H](C)C(N)=O)c1ccccc1)C(C)C
28 | 28 | CC(=O)N[C@H](C(=O)N[C@@H](Cc1c[nH]cn1)C(=O)N[C@@H](C)C(=O)NCC(=O)N1CCC[C@H]1C(=O)NCC(=O)N[C@H](C)C(N)=O)C(C)C
29 | 37 | CC(=O)N[C@H](C(=O)N[C@@H](Cc1c[nH]cn1)C(=O)N[C@@H](C)C(=O)NCC(=O)N1CCC[C@H]1C(=O)N[C@@H](C(=O)N[C@H](C)C(N)=O)c1ccccc1)C(C)C
30 | 15 | CC(=O)N[C@H](C(=O)N[C@@H](Cc1c[nH]cn1)C(=O)N[C@@H](C)C(=O)NCC(=O)N1CCC[C@H]1C(=O)N[C@@H](CCC(N)=O)C(=O)N[C@H](C)C(N)=O)C(C)C
31 | 31 | CC(=O)N[C@H](C(=O)N[C@@H](Cc1c[nH]cn1)C(=O)N[C@@H](C)C(=O)NCC(=O)N1CCC[C@H]1C(=O)N[C@H](C(=O)N[C@H](C)C(N)=O)C(C)C)C(C)C
32 | 45 | CC[C@@H](C)[C@@H](NC(=O)[C@@H]1CCCN1C(=O)CNC(=O)C(C)(C)NC(=O)[C@H](Cc1c[nH]cn1)NC(=O)[C@@H](NC(C)=O)C(C)C)C(=O)N[C@H](C)C(N)=O
33 | 19 | CC[C@@H](C)[C@@H](NC(=O)[C@@H]1CCCN1C(=O)CNC(=O)[C@H](C)NC(=O)[C@H](Cc1c[nH]cn1)NC(=O)[C@@H](NC(C)=O)C(C)C)C(=O)N[C@H](C)C(N)=O
34 | 20 | CC[C@H](C)[C@H](NC(=O)[C@@H]1CCCN1C(=O)CNC(=O)[C@H](C)NC(=O)CCc1c[nH]cn1)C(=O)N[C@H](C)C(N)=O
35 | 15 | CC[C@H](C)[C@H](NC(=O)[C@@H]1CCCN1C(=O)CNC(=O)[C@H](C)NC(=O)[C@@H](N)Cc1c[nH]cn1)C(=O)N[C@H](C)C(=O)O
36 | 76 | CC[C@H](C)[C@H](NC(=O)[C@@H]1CCCN1C(=O)CNC(=O)[C@H](C)NC(=O)[C@H](Cc1c[nH]cn1)NC(=O)CC(C)C)C(=O)N[C@H](C)C(N)=O
37 | 11 | CC[C@H](C)[C@H](NC(=O)[C@@H]1CCCN1C(=O)CNC(=O)[C@H](C)NC(=O)[C@H](Cc1c[nH]cn1)NC(=O)[C@@H](N)C(C)C)C(=O)N[C@H](C)C(N)=O
38 | 55 | CC[C@H](C)[C@H](NC(=O)[C@@H]1CCCN1C(=O)CNC(=O)[C@H](C)NC(=O)[C@H](Cc1c[nH]cn1)NC(C)=O)C(=O)NCc1ccccc1 (Ac-HAGPI-NHBn)
39 | 88 | CC[C@H](C)[C@H](NC(=O)[C@@H]1CCCN1C(=O)CNC(=O)[C@H](C)NC(=O)[C@H](Cc1c[nH]cn1)NC(=O)[C@@H](NC(C)=O)C(C)C)C(=O)NCc1ccccc1 (Ac-VHAGPI-NHBn)
40 | 38 | CC[C@H](C)[C@H](NC(=O)[C@@H]1CCCN1C(=O)CNC(=O)[C@H](C)NC(=O)[C@H](Cc1c[nH]cn1)NC(=O)[C@@H](NC(C)=O)C(C)C)C(=O)NC(c1ccccc1)c1ccccc1 (Ac-VHAGPI-NHCHPh2)
41 | 59 | CC[C@H](C)[C@H](NC(=O)[C@@H]1CCCN1C(=O)CNC(=O)[C@H](C)NC(=O)[C@H](Cc1c[nH]cn1)NC(=O)[C@@H](N)C(C)C)C(=O)NCc1ccccc1 (H-VHAGPI-NHBn)
42 | 99 | CC[C@H](C)[C@H](NC(=O)[C@@H]1CCCN1C(=O)CNC(=O)[C@H](C)NC(=O)[C@H](Cc1c[nH]cn1)NC(=O)CC(C)C)C(=O)NCc1ccccc1 (Isovaleryl-HAGPI-NHBn)
43 | 57 | CC(C)CC(=O)N[C@@H](Cc1c[nH]cn1)C(=O)N[C@@H](C)C(=O)NCC(=O)N1CCC[C@H]1C(=O)NC1(C(=O)NCc2ccccc2)CCCC1 (Isovaleryl-HAGP[Ac5c]-NHBn)
44 | 50 | CC(C)CC(=O)N[C@@H](Cc1c[nH]cn1)C(=O)NC(C)(C)C(=O)NCC(=O)N1CCC[C@H]1C(=O)NC1(C(=O)NCc2ccccc2)CCCC1 (Isovaleryl-H[Aib]GP[Ac5c]-NHBn)
45 | 13 | CC[C@H](C)[C@H](NC(=O)[C@@H]1CCCN1C(=O)CNC(=O)[C@H](C)NC(=O)[C@H](Cc1c[nH]cn1)NC(=O)[C@@H](NC(=O)CCC(=O)O)C(C)C)C(=O)N[C@@H](C)C(N)=O (Suc-VHAGPIA-NH2)
